Measurements taken from ChEMBL document CHEMBL2384930, “Interventional effects of plumbagin on experimental ulcerative colitis in mice” (J Nat Prod, 2013).
Calls of active or inactive are those of the source. The rule behind the calls is not given here.

Columns and labels:
Mus musculus [1] = assay: Antiinflammatory activity in C57-B16/J mouse chronic DSS-induced ulcerative colitis model assessed as decrease in serum IL-17 level at 8 mg/kg administered for total of 3 weeks for alternative weeks with water measured after 63 days by ELISA relative to DSS-treated control; type: functional, organism-based; parameters: dose 8 mg/kg
In short: (§1)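 Chronic model, 63 days: three cycles of 1 week 3% DSS, then 1 week of compound in drinking water, then 1 week of water. Serum from clotted blood (overnight, 3000g 10 min) analysed by sandwich ELISA with capture/detection antibodies, streptavidin-HRP and substrate, read at 450 nm. Means ± SE, n = 8−10, one-way ANOVA with Tukey test.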

Mus musculus [2] = assay: Antiinflammatory activity in C57-B16/J mouse DSS-induced ulcerative colitis model assessed as restoration of goblet cells at 10 mg/kg by hematoxylin-eosin staining-based microscopic analysis; type: functional, organism-based; parameters: dose 10 mg/kg
In short: (§2)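 Female C57-BL6/J mice, 8−10 weeks old, given 3% (w/v) DSS in drinking water. Compound dissolved in ethanol and mixed into drinking water, given ad libitum. Colorectal sections stained with hematoxylin and eosin and examined at 400× for crypts, goblet cells, submucosa and monocyte aggregation.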

Mus musculus [3] = assay: Antiinflammatory activity in C57-B16/J mouse DSS-induced ulcerative colitis model assessed as reduction of inflammatory CD14+/CD16+ level in peripheral blood at 6 to 10 mg/kg by flow cytometric analysis relative to DSS-treated control; type: functional; parameters: scale not given: the % may be the effect or the level left; settings: dose mg/kg 6-10
In short: (§3)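 Acute model: female C57-BL6/J mice, 8−10 weeks old, given 3% (w/v) DSS in drinking water, with bottles refilled at days 3 and 5. Oral dosing in drinking water (6, 8, 10 mg/kg, ethanol-dissolved) from day 6. Whole blood stained with anti-CD14-FITC/anti-CD16-PE for 30 min in the dark, RBC-lysed, then flow cytometry. Classic CD14+/CD16−, inflammatory CD14+/CD16+; n = 8.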

Mus musculus [4] = assay: Antiinflammatory activity in C57-B16/J mouse chronic DSS-induced ulcerative colitis model assessed as decrease in serum TNFalpha level at 10 mg/kg administered for total of 3 weeks for alternative weeks with water measured after 63 days by ELISA relative to DSS-treated control; type: functional, organism-based; parameters: dose 10 mg/kg; in short: as §1
Mus musculus [5] = assay: Antiinflammatory activity in C57-B16/J mouse chronic DSS-induced ulcerative colitis model assessed as decrease in serum IL-17 level at 10 mg/kg administered for total of 3 weeks for alternative weeks with water measured after 63 days by ELISA relative to DSS-treated control; type: functional, organism-based; parameters: dose 10 mg/kg; in short: as §1
Mus musculus [6] = assay: Antiinflammatory activity in C57-B16/J mouse acute DSS-induced ulcerative colitis model assessed as suppression of clinical symptoms at 8 to 10 mg/kg administered on day 6 measured up to day 12; type: functional, organism-based
In short: (§4)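 Acute model: female C57-BL6/J mice, 8−10 weeks old, given 3% (w/v) DSS in drinking water. Dosing in drinking water ad libitum at 6, 8 or 10 mg/kg (ethanol stock) from day 6. Vehicle control received ethanol-water. Body weight recorded every other day as percent change. Disease index scored from weight change, stool consistency (1–4), fecal occult blood and prolapse; n = 10.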

Mus musculus [7] = assay: Antiinflammatory activity in C57-B16/J mouse chronic DSS-induced ulcerative colitis model assessed as decrease in serum IFNgamma level at 10 mg/kg administered for total of 3 weeks for alternative weeks with water measured after 63 days by ELISA relative to DSS-treated control; type: functional, organism-based; parameters: dose 10 mg/kg; in short: as §1
Mus musculus [8] = assay: Antiinflammatory activity in C57-B16/J mouse chronic DSS-induced ulcerative colitis model assessed as suppression of clinical symptoms at 8 to 10 mg/kg administered for total of 3 weeks for alternative weeks with water measured after 63 days; type: functional, organism-based
In short: (§5)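 Chronic model in female C57-BL6/J mice: three 3-week cycles of DSS, compound in drinking water and plain water, over 63 days. Mice euthanized by isoflurane overdose and colon length measured (cm). Clinical index scored from body weight change, colorectal length, stool consistency, occult blood and prolapse; n = 10. Statistics by ANOVA with Tukey test.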

Mus musculus [9] = assay: Antiinflammatory activity in C57-B16/J mouse chronic DSS-induced ulcerative colitis model assessed as restoration of colon size at 6 to 10 mg/kg administered for total of 3 weeks for alternative weeks with water measured after 63 days; type: functional, organism-based; in short: as §5
[10] = Oral bioavailability in rat; type: ADME, organism-based; settings: in vivo
Mus musculus [11] = assay: Toxicity in C57-B16/J mouse DSS-induced ulcerative colitis model assessed as circulating CD14+/CD16- level at 6 to 10 mg/kg by flow cytometric analysis relative to DSS-treated control; type: organism-based; parameters: dose 6-10 mg/kg; settings: in vivo; in short: as §3
Mus musculus [12] = assay: Antiinflammatory activity in C57-B16/J mouse acute DSS-induced ulcerative colitis model assessed as reversal of body weight loss at 6 to 10 mg/kg administered on day 6 measured up to day 12; type: functional, organism-based; in short: as §4
Mus musculus [13] = assay: Antiinflammatory activity in C57-B16/J mouse DSS-induced ulcerative colitis model assessed as restoration of submucosa at 10 mg/kg by hematoxylin-eosin staining-based microscopic analysis; type: functional, organism-based; parameters: dose 10 mg/kg; in short: as §2
Mus musculus [14] = assay: Antiinflammatory activity in C57-B16/J mouse DSS-induced ulcerative colitis model assessed as restoration of crypts at 10 mg/kg by hematoxylin-eosin staining-based microscopic analysis; type: functional, organism-based; parameters: dose 10 mg/kg; in short: as §2
Mus musculus [15] = assay: Antiinflammatory activity in C57-B16/J mouse DSS-induced ulcerative colitis model assessed as reduction of inflammatory CD14+/CD16+ level in peripheral blood at 8 to 10 mg/kg by flow cytometric analysis relative to DSS-treated control; type: functional; settings: dose mg/kg 8-10; in short: as §3
Mus musculus [16] = assay: Antiinflammatory activity in C57-B16/J mouse DSS-induced ulcerative colitis model assessed as reduction in monocyte aggregation at 10 mg/kg by hematoxylin-eosin staining-based microscopic analysis; type: functional, organism-based; parameters: dose 10 mg/kg; in short: as §2

Which Activity (Mus musculus [1]) does the source give for CC1=CC(=O)c2c(O)cccc2C1=O [PLUMBAGIN] here?
Its Activity is “inactive”.

And the Activity (Mus musculus [2])?
Its Activity is “Active”.

What about the Activity (Mus musculus [3]) of the same molecule?
Its Activity is 0.3%.

What about the Activity (Mus musculus [4]) of the same molecule?
The Activity was “Active”.

What about the Activity (Mus musculus [5]) of the same molecule?
Its Activity is “Active”.

And the Activity (Mus musculus [6])?
The Activity was “Active”.

And the Activity (Mus musculus [7])?
The Activity was “Active”.

And the Activity (Mus musculus [8])?
Its Activity is “Active”.

What about the Activity (Mus musculus [9]) of the same molecule?
The Activity was “Active”.

What about the bioavailability [10] of the same molecule?
Its bioavailability is 38%.

And the Activity (Mus musculus [11])?
The Activity was 77%.

And the Activity (Mus musculus [12])?
Its Activity is “inactive”.

And the Activity (Mus musculus [13])?
The Activity was “Active”.

What about the Activity (Mus musculus [14]) of the same molecule?
Its Activity is “Active”.

And the “fold change (FC)” value (Mus musculus [15])?
Its value is over 3.

What about the Activity (Mus musculus [16]) of the same molecule?
Its Activity is “Active”.
